{"source": "ChEMBL document CHEMBL1155553", "about": "“Design and synthesis of alpha-ketoamides as cathepsin S inhibitors with potential applications against tumor invasion and angiogenesis” (J Med Chem, 2010)", "data": [{"system": "not listed separately", "assay": "Antiinvasive activity in human CL1-5 cells assessed as cellular migration after 24 hrs by fluorescence assay relative to control", "assay_type": "functional", "set-up": "concentration or dose not given beside the values", "settings": "not given", "units": {"Activity": "%"}, "values": [{"smiles": "CCOC(=O)CNC(=O)C(=O)C(COCc1ccccc1)NC(=O)[C@H](CC1CCCCC1)NC(=O)c1cccc(F)c1F", "note": "(stereo partly specified)", "Activity": 115}, {"smiles": "CCOC(=O)CNC(=O)C(=O)C(COCc1ccccc1)NC(=O)[C@H](CC1CCCCC1)NC(=O)c1ccc(Cl)c(NC(=O)OC(C)(C)C)c1", "note": "(stereo partly specified)", "Activity": 50}, {"smiles": "CCOC(=O)CNC(=O)C(=O)C(COCc1ccccc1)NC(=O)[C@H](CC1CCCCC1)NC(=O)c1cccc(C)c1[N+](=O)[O-]", "note": "(stereo partly specified)", "Activity": 79}, {"smiles": "CCOC(=O)CNC(=O)C(=O)C(COCc1ccccc1)NC(=O)[C@H](CC1CCCCC1)NC(=O)c1cncc(C)n1", "note": "(stereo partly specified)", "Activity": 60}, {"smiles": "CCOC(=O)CNC(=O)C(=O)C(COCc1ccccc1)NC(=O)[C@H](CC1CCCCC1)NC(=O)c1cccc([N+](=O)[O-])c1", "note": "(stereo partly specified)", "Activity": 67}, {"smiles": "CCOC(=O)CNC(=O)C(=O)[C@H](COCc1ccccc1)NC(=O)[C@H](CC1CCCCC1)NC(=O)c1cc(F)ccc1F", "Activity": 48}, {"smiles": "CCOC(=O)CNC(=O)C(=O)C(COCc1ccccc1)NC(=O)[C@H](CC1CCCCC1)NC(=O)c1ccc(OC(C)=O)cc1", "note": "(stereo partly specified)", "Activity": 69}, {"smiles": "CCOC(=O)CNC(=O)C(=O)C(COCc1ccccc1)NC(=O)[C@H](CC1CCCCC1)NC(=O)c1cc(Cl)ccc1[N+](=O)[O-]", "note": "(stereo partly specified)", "Activity": 76}]}, {"biological_target": "Cathepsin B (Homo sapiens) (UniProt P07858)", "assay": "Inhibition of cathepsin B assessed as proteolytic activity at 40 nM by fluorimetric assay", "set-up": "Activity: scale not given: the % may be the effect or the level left", "settings": "not given", "units": {"Activity": "%"}, "values": [{"smiles": "CCOC(=O)CNC(=O)C(=O)C(COCc1ccccc1)NC(=O)[C@H](CC1CCCCC1)NC(=O)c1cccc([N+](=O)[O-])c1", "note": "(stereo partly specified)", "Activity": 97}, {"smiles": "CCOC(=O)CNC(=O)C(=O)C(COCc1ccccc1)NC(=O)[C@H](CC1CCCCC1)NC(=O)c1ccc(OC(C)=O)cc1", "note": "(stereo partly specified)", "Activity": 91}]}, {"system": "HUVEC", "assay": "Cytotoxicity against HUVEC by MTT assay", "assay_type": "cell-based", "settings": "Homo sapiens", "how_it_was_run": "(§1)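 Overall cytotoxicity measured by MTT proliferation assay, compounds tested at concentrations up to 50 μM.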", "units": {"IC50": "nM"}, "values": [{"smiles": "CCOC(=O)CNC(=O)C(=O)C(COCc1ccccc1)NC(=O)[C@H](CC1CCCCC1)NC(=O)c1ccc(Cl)c(NC(=O)OC(C)(C)C)c1", "note": "(stereo partly specified)", "IC50": 48000}, {"smiles": "CCOC(=O)CNC(=O)C(=O)C(COCc1ccccc1)NC(=O)[C@H](CC1CCCCC1)NC(=O)c1cccc([N+](=O)[O-])c1", "note": "(stereo partly specified)", "IC50": "> 50000"}, {"smiles": "CCOC(=O)CNC(=O)C(=O)C(COCc1ccccc1)NC(=O)[C@H](CC1CCCCC1)NC(=O)c1ccc(OC(C)=O)cc1", "note": "(stereo partly specified)", "IC50": "> 50000"}, {"smiles": "CCOC(=O)CNC(=O)C(=O)C(COCc1ccccc1)NC(=O)[C@H](CC1CCCCC1)NC(=O)c1cc(Cl)ccc1[N+](=O)[O-]", "note": "(stereo partly specified)", "IC50": "> 50000"}]}, {"system": "HUVEC", "assay": "Antiinvasive activity in VEGF-stimulated HUVEC assessed as cellular migration after 24 hrs by fluorescence assay relative to control", "assay_type": "functional, Homo sapiens", "set-up": "concentration or dose not given beside the values", "settings": "not given", "units": {"Activity": "%"}, "values": [{"smiles": "CCOC(=O)CNC(=O)C(=O)C(COCc1ccccc1)NC(=O)[C@H](CC1CCCCC1)NC(=O)c1cccc(F)c1F", "note": "(stereo partly specified)", "Activity": 107}, {"smiles": "CCOC(=O)CNC(=O)C(=O)C(COCc1ccccc1)NC(=O)[C@H](CC1CCCCC1)NC(=O)c1ccc(Cl)c(NC(=O)OC(C)(C)C)c1", "note": "(stereo partly specified)", "Activity": 48}, {"smiles": "CCOC(=O)CNC(=O)C(=O)C(COCc1ccccc1)NC(=O)[C@H](CC1CCCCC1)NC(=O)c1cccc(C)c1[N+](=O)[O-]", "note": "(stereo partly specified)", "Activity": 83}, {"smiles": "CCOC(=O)CNC(=O)C(=O)C(COCc1ccccc1)NC(=O)[C@H](CC1CCCCC1)NC(=O)c1cncc(C)n1", "note": "(stereo partly specified)", "Activity": 62}, {"smiles": "CCOC(=O)CNC(=O)C(=O)C(COCc1ccccc1)NC(=O)[C@H](CC1CCCCC1)NC(=O)c1cccc([N+](=O)[O-])c1", "note": "(stereo partly specified)", "Activity": 39}, {"smiles": "CCOC(=O)CNC(=O)C(=O)[C@H](COCc1ccccc1)NC(=O)[C@H](CC1CCCCC1)NC(=O)c1cc(F)ccc1F", "Activity": 34}, {"smiles": "CCOC(=O)CNC(=O)C(=O)C(COCc1ccccc1)NC(=O)[C@H](CC1CCCCC1)NC(=O)c1ccc(OC(C)=O)cc1", "note": "(stereo partly specified)", "Activity": 27}, {"smiles": "CCOC(=O)CNC(=O)C(=O)C(COCc1ccccc1)NC(=O)[C@H](CC1CCCCC1)NC(=O)c1cc(Cl)ccc1[N+](=O)[O-]", "note": "(stereo partly specified)", "Activity": 68}]}, {"system": "not listed separately", "assay": "Cytotoxicity against human CL1-5 cells by MTT assay", "assay_type": "cell-based", "settings": "not given", "how_it_was_run": "as §1", "units": {"IC50": "nM"}, "values": [{"smiles": "CCOC(=O)CNC(=O)C(=O)C(COCc1ccccc1)NC(=O)[C@H](CC1CCCCC1)NC(=O)c1ccc(Cl)c(NC(=O)OC(C)(C)C)c1", "note": "(stereo partly specified)", "IC50": 42000}, {"smiles": "CCOC(=O)CNC(=O)C(=O)C(COCc1ccccc1)NC(=O)[C@H](CC1CCCCC1)NC(=O)c1cccc([N+](=O)[O-])c1", "note": "(stereo partly specified)", "IC50": "> 50000"}, {"smiles": "CCOC(=O)CNC(=O)C(=O)C(COCc1ccccc1)NC(=O)[C@H](CC1CCCCC1)NC(=O)c1ccc(OC(C)=O)cc1", "note": "(stereo partly specified)", "IC50": "> 50000"}, {"smiles": "CCOC(=O)CNC(=O)C(=O)C(COCc1ccccc1)NC(=O)[C@H](CC1CCCCC1)NC(=O)c1cc(Cl)ccc1[N+](=O)[O-]", "note": "(stereo partly specified)", "IC50": "> 50000"}]}, {"biological_target": "Procathepsin L (Homo sapiens) (UniProt P07711)", "sequence (P07711 114-333 limits assumed)": "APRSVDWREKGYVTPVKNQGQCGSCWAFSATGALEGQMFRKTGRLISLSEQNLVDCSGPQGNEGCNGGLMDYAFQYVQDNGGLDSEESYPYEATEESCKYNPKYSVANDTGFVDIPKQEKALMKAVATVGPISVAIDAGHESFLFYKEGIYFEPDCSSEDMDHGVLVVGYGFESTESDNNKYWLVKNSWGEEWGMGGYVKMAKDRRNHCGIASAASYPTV", "assay": "Inhibition of cathepsin L assessed as proteolytic activity at 40 nM by fluorimetric assay", "set-up": "Activity: scale not given: the % may be the effect or the level left", "settings": "not given", "units": {"Activity": "%"}, "values": [{"smiles": "CCOC(=O)CNC(=O)C(=O)C(COCc1ccccc1)NC(=O)[C@H](CC1CCCCC1)NC(=O)c1cccc([N+](=O)[O-])c1", "note": "(stereo partly specified)", "Activity": 2.9}, {"smiles": "CCOC(=O)CNC(=O)C(=O)C(COCc1ccccc1)NC(=O)[C@H](CC1CCCCC1)NC(=O)c1ccc(OC(C)=O)cc1", "note": "(stereo partly specified)", "Activity": 0.4}]}, {"biological_target": "Cathepsin S (Homo sapiens, UniProt P25774)", "sequence (P25774 whole entry)": "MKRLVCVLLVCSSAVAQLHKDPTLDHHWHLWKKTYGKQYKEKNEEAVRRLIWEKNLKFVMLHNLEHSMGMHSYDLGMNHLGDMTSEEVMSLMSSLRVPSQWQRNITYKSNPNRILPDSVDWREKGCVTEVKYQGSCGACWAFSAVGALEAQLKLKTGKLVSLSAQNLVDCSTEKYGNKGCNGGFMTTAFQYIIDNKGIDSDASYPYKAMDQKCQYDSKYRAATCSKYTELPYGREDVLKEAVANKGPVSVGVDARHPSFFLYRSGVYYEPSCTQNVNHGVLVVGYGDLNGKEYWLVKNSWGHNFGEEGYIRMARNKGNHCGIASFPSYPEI", "assay": "Inhibition of human recombinant cathepsin S expressed in Escherichia coli BL21 (DE3) after 10 mins by fluorescence assay", "settings": "not given", "units": {"IC50": "nM"}, "values": [{"smiles": "CCOC(=O)CNC(=O)C(=O)C(COCc1ccccc1)NC(=O)[C@H](CC1CCCCC1)NC(=O)c1cccc(F)c1F", "note": "(stereo partly specified)", "IC50": 5.9}, {"smiles": "CCOC(=O)CNC(=O)C(=O)C(COCc1ccccc1)NC(=O)[C@H](CC1CCCCC1)NC(=O)c1ccc(Cl)c(NC(=O)OC(C)(C)C)c1", "note": "(stereo partly specified)", "IC50": 15.7}, {"smiles": "CCOC(=O)CNC(=O)C(=O)C(COCc1ccccc1)NC(=O)[C@H](CC1CCCCC1)NC(=O)c1cccc(C)c1[N+](=O)[O-]", "note": "(stereo partly specified)", "IC50": 5.6}, {"smiles": "CCOC(=O)CNC(=O)C(=O)C(COCc1ccccc1)NC(=O)[C@H](CC1CCCCC1)NC(=O)c1cncc(C)n1", "note": "(stereo partly specified)", "IC50": 6.1}, {"smiles": "CCOC(=O)CNC(=O)C(=O)C(COCc1ccccc1)NC(=O)[C@H](CC1CCCCC1)NC(=O)c1cccc([N+](=O)[O-])c1", "note": "(stereo partly specified)", "IC50": 1.9}, {"smiles": "CCOC(=O)CNC(=O)C(=O)[C@H](COCc1ccccc1)NC(=O)[C@H](CC1CCCCC1)NC(=O)c1cc(F)ccc1F", "IC50": 11.5}, {"smiles": "CCOC(=O)CNC(=O)C(=O)C(COCc1ccccc1)NC(=O)[C@H](CC1CCCCC1)NC(=O)c1ccc(OC(C)=O)cc1", "note": "(stereo partly specified)", "IC50": 2}, {"smiles": "CCOC(=O)CNC(=O)C(=O)C(COCc1ccccc1)NC(=O)[C@H](CC1CCCCC1)NC(=O)c1cc(Cl)ccc1[N+](=O)[O-]", "note": "(stereo partly specified)", "IC50": 8}]}]}
